# According to ChEMBL document CHEMBL1914430, “Synthesis of some new 1,3,5-trisubstituted pyrazolines bearing benzene sulfonamide as anticancer and anti-inflammatory agents” (Bioorg Med Chem Lett, 2011):
# Columns and labels:
# Format in all cases: functional
# SNB-75 = assay: Anticancer activity against human SNB75 cells after 48 hrs; conditions: SNB-75, 48 h
# In short: (§1)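 NCI 60-line panel protocol with a 48 h incubation. Per line: GI50 = concentration giving 50% decrease in net cell growth; TGI = total growth inhibition; LC50 = net 50% loss of initial cells. When the level was not reached or was exceeded, the value is given as greater or less than the highest or lowest concentration tested.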
# OVCAR-4 = assay: Anticancer activity against human OVCAR4 cells after 48 hrs; conditions: OVCAR-4, 48 h; in short: as §1
# RPMI-8226 = assay: Anticancer activity against human RPMI8226 cells after 48 hrs; conditions: RPMI-8226, 48 h; in short: as §1
# NCI-H23 = assay: Anticancer activity against human NCI-H23 cells after 48 hrs; conditions: NCI-H23, 48 h; in short: as §1
# SF-268 = assay: Anticancer activity against human SF268 cells after 48 hrs; conditions: SF-268, 48 h; in short: as §1
# HOP-92 = assay: Anticancer activity against human HOP92 cells after 48 hrs; conditions: HOP-92, 48 h
# In short: (§2)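 NCI Drug Evaluation Branch 60-cell-line screen across leukemia, melanoma, lung, colon, CNS, ovarian, renal, prostate and breast panels. The incubation period is 48 h. Parameters are derived from dose–response data: GI50 is the concentration giving 50% decrease in net growth, TGI is total growth inhibition, and LC50 is net 50% loss of initial cells. Values beyond the tested range are reported as greater or less than the maximum or minimum concentration.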
# ACHN = assay: Anticancer activity against human ACHN cells after 48 hrs; in short: as §2
# OVCAR-3 = assay: Anticancer activity against human OVCAR3 cells after 48 hrs; conditions: OVCAR-3, 48 h; in short: as §1
# HCT-15 = assay: Anticancer activity against human HCT15 cells after 48 hrs; conditions: HCT-15, 48 h; in short: as §2
# UACC-62 = assay: Anticancer activity against human UACC62 cells after 48 hrs; conditions: UACC-62, 48 h
# In short: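 NCI ~60 human tumour cell line panel with a 48 h incubation. GI50 is the concentration giving a 50% fall in net growth, TGI gives total growth inhibition, and LC50 gives a net 50% loss of initial cells. An effect not reached or exceeded is reported as greater or less than the highest or lowest concentration tested.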
# IGROV-1 = assay: Anticancer activity against human IGROV1 cells after 48 hrs; conditions: IGROV-1, 48 h; in short: as §2
# SF-539 = assay: Anticancer activity against human SF539 cells after 48 hrs; conditions: SF-539, 48 h; in short: as §1
# BT-549 = assay: Anticancer activity against human BT549 cells after 48 hrs; conditions: BT-549, 48 h; in short: as §2
# MCF7 = assay: Anticancer activity against human MCF7 cells after 48 hrs; conditions: MCF7, 48 h; in short: as §2
# [1] = Anticancer activity against human Hs 578T cells after 48 hrs; in short: as §2
# HT-29 = assay: Anticancer activity against human HT-29 cells after 48 hrs; conditions: HT-29, 48 h; in short: as §2
# MDA-MB-468 = assay: Anticancer activity against human MDA-MB-468 cells after 48 hrs; conditions: MDA-MB-468, 48 h; in short: as §2
# SW-620 = assay: Anticancer activity against human SW620 cells after 48 hrs; conditions: SW-620, 48 h; in short: as §1
# EKVX = assay: Anticancer activity against human EKVX cells after 48 hrs; in short: as §2
# CCRF-CEM = assay: Anticancer activity against human CCRF-CEM cells after 48 hrs; in short: as §2
# RXF 393 = assay: Anticancer activity against human RXF393 cells after 48 hrs; conditions: RXF 393, 48 h; in short: as §1
# HOP-62 = assay: Anticancer activity against human HOP62 cells after 48 hrs; conditions: HOP-62, 48 h; in short: as §2
# DU-145 = assay: Anticancer activity against human DU145 cells after 48 hrs; conditions: DU-145, 48 h; in short: as §2
# Malme-3M = assay: Anticancer activity against human MALME-3M cells after 48 hrs; in short: as §2
# NCI-H460 = assay: Anticancer activity against human NCI-H460 cells after 48 hrs; conditions: NCI-H460, 48 h; in short: as §1
# MDA-MB-435 = assay: Anticancer activity against human MDA-MB-435 cells after 48 hrs; conditions: MDA-MB-435, 48 h; in short: as §2
# KM12 = assay: Anticancer activity against human KM12 cells after 48 hrs; conditions: KM12, 48 h; in short: as §2
# SK-MEL-5 = assay: Anticancer activity against human SK-MEL-5 cells after 48 hrs; conditions: SK-MEL-5, 48 h; in short: as §1
# SN12C = assay: Anticancer activity against human SN12C cells after 48 hrs; in short: as §1
# SNB-19 = assay: Anticancer activity against human SNB19 cells after 48 hrs; conditions: SNB-19, 48 h; in short: as §1
# HCC 2998 = assay: Anticancer activity against human HCC2998 cells after 48 hrs; conditions: HCC 2998, 48 h; in short: as §2
# SK-MEL-2 = assay: Anticancer activity against human SK-MEL-2 cells after 48 hrs; conditions: SK-MEL-2, 48 h; in short: as §1
# [2] = read-out: LC50 (the source's name)
smiles,measurement,setting,value
Cc1cc(O)c(C2=NN(c3ccc(S(N)(=O)=O)cc3)C(c3ccccc3O)C2)cc1Cl (stereo unspecified),GI50,SNB-75,1.79 µM
same,TGI,SNB-75,13.6 µM
same,CC50,SNB-75; [2],37.1 µM
same,GI50,OVCAR-4,3.9 µM
same,LC50,OVCAR-4,51.8 µM
same,TGI,OVCAR-4,16 µM
same,GI50,RPMI-8226,2.39 µM
same,LC50 (concentration for net 50% loss of initial cells),RPMI-8226,> 100 µM
same,TGI,RPMI-8226,15 µM
same,GI50,NCI-H23,2.09 µM
same,LC50 (concentration killing 50% of initial cells),NCI-H23,16 µM
same,TGI,NCI-H23,5.03 µM
same,GI50,SF-268,2.64 µM
same,LC50 (concentration killing 50% of initial cells),SF-268,51.9 µM
same,TGI,SF-268,8.06 µM
same,GI50,HOP-92,1.46 µM
same,TGI,HOP-92,6.51 µM
same,CC50,HOP-92; [2],37.8 µM
same,GI50,ACHN,3.13 µM
same,TGI,ACHN,11.2 µM
same,CC50,ACHN; [2],33.4 µM
same,GI50,OVCAR-3,1.81 µM
same,LC50 (concentration giving 50% net loss of initial cells),OVCAR-3,11.3 µM
same,TGI,OVCAR-3,3.73 µM
same,GI50,HCT-15,3.64 µM
same,TGI,HCT-15,13.4 µM
same,CC50,HCT-15; [2],44.7 µM
same,GI50,UACC-62,3.54 µM
same,LC50,UACC-62,40.8 µM
same,TGI,UACC-62,15.5 µM
same,GI50,IGROV-1,1.63 µM
same,LC50 (net 50% loss of initial cells),IGROV-1,37.4 µM
same,TGI,IGROV-1,11.2 µM
same,GI50,SF-539,1.6 µM
same,LC50 (concentration causing net 50% loss of initial cells),SF-539,5.69 µM
same,TGI,SF-539,3.02 µM
same,GI50,BT-549,2.47 µM
same,TGI,BT-549,8.18 µM
same,CC50,BT-549; [2],58.7 µM
same,GI50,MCF7,2.66 µM
same,LC50,MCF7,49.5 µM
same,TGI,MCF7,9.77 µM
same,GI50,[1],4.64 µM
same,TGI,[1],22.5 µM
same,CC50,[1]; [2],> 100 µM
same,GI50,HT-29,2.37 µM
same,TGI,HT-29,5.1 µM
same,CC50,HT-29; [2],12.9 µM
same,GI50,MDA-MB-468,2.58 µM
same,TGI,MDA-MB-468,7.92 µM
same,CC50,MDA-MB-468; [2],37.6 µM
same,GI50,SW-620,1.76 µM
same,TGI,SW-620,3.59 µM
same,CC50,SW-620; [2],7.35 µM
same,GI50,EKVX,1.99 µM
same,TGI,EKVX,7.16 µM
same,CC50,EKVX; [2],39.7 µM
same,GI50,CCRF-CEM,4.17 µM
same,LC50 (concentration causing net 50% loss of initial cells),CCRF-CEM,> 100 µM
same,TGI,CCRF-CEM,> 100 µM
same,GI50,RXF 393,3.65 µM
same,LC50,RXF 393,64.8 µM
same,TGI,RXF 393,13 µM
same,GI50,HOP-62,1.93 µM
same,LC50 (concentration for 50% net loss of initial cells),HOP-62,11.7 µM
same,TGI,HOP-62,4.5 µM
same,GI50,DU-145,2.41 µM
same,LC50 (concentration causing net 50% loss of initial cells),DU-145,10.6 µM
same,TGI,DU-145,4.95 µM
same,GI50,Malme-3M,2.72 µM
same,TGI,Malme-3M,7.34 µM
same,CC50,Malme-3M; [2],59.2 µM
same,GI50,NCI-H460,2.06 µM
same,LC50 (50% lethal concentration),NCI-H460,9.4 µM
same,TGI,NCI-H460,4.48 µM
same,GI50,MDA-MB-435,2.04 µM
same,TGI,MDA-MB-435,4.49 µM
same,CC50,MDA-MB-435; [2],9.88 µM
same,GI50,KM12,1.78 µM
same,LC50 (concentration causing net 50% loss of initial cells),KM12,6.82 µM
same,TGI,KM12,3.48 µM
same,GI50,SK-MEL-5,5.69 µM
same,LC50,SK-MEL-5,42.7 µM
same,TGI,SK-MEL-5,18.2 µM
same,GI50,SN12C,4.08 µM
same,LC50,SN12C,43.1 µM
same,TGI,SN12C,15.3 µM
same,GI50,SNB-19,4.33 µM
same,TGI,SNB-19,15.2 µM
same,CC50,SNB-19; [2],39.8 µM
same,GI50,HCC 2998,2.13 µM
same,LC50 (net 50% loss of initial cells),HCC 2998,8.74 µM
same,TGI,HCC 2998,4.31 µM
same,GI50,SK-MEL-2,11 µM
same,LC50,SK-MEL-2,67 µM
same,TGI,SK-MEL-2,27.2 µM
